# Assay results from different studies.
# Protocols differ between the studies behind these lines.
# CSF1R: Macrophage colony-stimulating factor 1 receptor (CSF1R, Homo sapiens, UniProt P07333)
# CSF1R Y969C: Macrophage colony-stimulating factor 1 receptor (CSF1R, Homo sapiens, UniProt P07333, Y969C)
# CSF1R autoinhibited: Macrophage colony-stimulating factor 1 receptor, autoinhibited (CSF1R, Homo sapiens, UniProt P07333)
Compound,target,observed,action,method,tested at,measurement,result
CCN(CC)c1ccc(C2=NNC(=O)CC2C)cc1[N+](=O)[O-] (centres unmarked),CSF1R,enzyme activity,inhibitor,,10 µM,remaining activity,114%
CCN(CC)CCNC(=O)c1c(C)[nH]c(/C=C2\C(=O)Nc3ccc(F)cc32)c1C,CSF1R,cell-free assay,,,10 µM,inhibition,98%
CC(C)(O)[C@H]1CC[C@H](Nc2ccc3ncc(-c4cccc(C(F)(F)F)c4)n3n2)CC1,CSF1R,enzyme activity,inhibitor,,1 µM,remaining activity,89.7%
O=Nc1c(-c2c(O)[nH]c3ccccc23)[nH]c2ccccc12,CSF1R,cell-free assay,,,0.5 µM,remaining signal,83.2%
Cc1ccc(NC(=O)c2ccc(C)c(C(F)(F)F)c2)cc1C#Cc1nn(C2CCC(O)CC2)c2ncnc(N)c12 (centres unmarked),CSF1R Y969C,cell-free assay,,,10 µM,remaining signal,13%
CS(=O)(=O)Nc1cccc(-c2csc(NC(=O)CSc3nc4nccnc4c(=O)n3CCc3ccccc3)n2)c1,CSF1R,enzyme activity,inhibitor,,10 µM,inhibition,8%
CN(C)C1CCN(CC#Cc2nn(C3CCCC3)c3nc(NCc4ccccc4)ncc23)C1 (centres unmarked),CSF1R,enzyme activity,inhibitor,FRET,0.1 µM,inhibition,44%
O=C1Nc2ccc(Cl)cc2C1=Cc1cc(Cl)c(O)c(Cl)c1,CSF1R,cell-free assay,,,0.5 µM,remaining signal,77.9%
CNC(=O)c1cc2c(Oc3ccc(NC(=O)C4(C(=O)Nc5ccc(F)cc5)CC4)cc3)ccnc2cc1OC,CSF1R Y969C,enzyme activity,inhibitor,radiometric,1 µM,inhibition,77%
CCCOc1ccc(OC)c(F)c1C(=O)c1ccc(C(=O)N[C@@H]2CNC[C@H]2NC(=O)c2ccc3[nH]ncc3c2)cc1,CSF1R Y969C,enzyme activity,inhibitor,,10 µM,remaining activity,57%
C[C@H](c1ccnc(Nc2nc3ccc(-c4cc(N(C)C)ncn4)cc3[nH]2)c1)N1CCN(C(=O)CC(F)(F)F)CC1,CSF1R autoinhibited,cell-free assay,,competition with immobilised ligand,0.1 µM,remaining binding,90%
CCCS(=O)(=O)Nc1ccc(F)c(C(=O)c2c[nH]c3ncc(-c4ccc(Cl)cc4)cc23)c1F,CSF1R,enzyme activity,inhibitor,,1 µM,inhibition,< 20%
Nc1ncnc2occ(-c3ccc(NC(=O)Nc4cc(C(F)(F)F)ccc4F)cc3)c12,CSF1R autoinhibited,cell-free assay,,,20 µM,remaining signal,0.95%
COc1cc(Cl)c(C(=O)N[C@@H](CN[C@H]2CC[C@@H](N)CC2)Cc2ccc(C#N)cc2)cc1-c1ccc(CN[C@H](C)c2ccc(C)cc2)o1,CSF1R,enzyme activity,inhibitor,,1 µM,remaining activity,111%
COc1cc(-c2cn(C3CCc4ccccc4N(CC(F)(F)F)C3=O)nn2)ccc1-n1ccc(C)n1 (centres unmarked),CSF1R,cell-free assay,,competition with immobilised ligand,1 µM,remaining binding,92%
Cc1sc(C(=O)NC2COC2)cc1-n1cc(NC(=O)Nc2c(F)cccc2Cl)cn1,CSF1R,enzyme activity,inhibitor,,10 µM,remaining activity,103%
CO[C@@H](C)c1c(Nc2ccc([C@H](N(C)C(=O)C3CCS(=O)(=O)CC3)C(F)(F)F)cc2)cnc2cc(Cl)nn12,CSF1R,cell-free assay,,competition with immobilised ligand,1 µM,remaining binding,77%
Oc1cccc(-c2nc(N3CCOCC3)c3oc4ncccc4c3n2)c1,CSF1R,cell-free assay,,,0.5 µM,remaining signal,108%
COc1cc2ncnc(Nc3ccc(Oc4ccccc4)c(C)c3C)c2cc1OC,CSF1R,enzyme activity,inhibitor,,1 µM,inhibition,8%
Cc1cc(NC(=O)c2cccc(S(F)(F)(F)(F)F)c2)cc(-n2ccn3nc(-c4cccnc4)cc23)c1,CSF1R autoinhibited,cell-free assay,,competition with immobilised ligand,1 µM,remaining binding,89%
Oc1ccc(-c2nc(-c3ccncc3)c(-c3ccc(F)cc3)[nH]2)cc1,CSF1R,cell-free assay,,,0.5 µM,remaining signal,96.9%
Cc1noc([C@H]2C[C@@H](c3ccc(C(F)(F)F)cc3)CN(C(=O)N3CCS(=O)(=O)C3)C2)n1,CSF1R,cell-free assay,,competition with immobilised ligand,1 µM,remaining binding,100%
Cc1cc(NC(=O)c2cccc3cc(-c4cccc5[nH]nc(N)c45)ccc23)ccc1F,CSF1R Y969C,enzyme activity,inhibitor,,0.1 µM,activity vs control,30%
CN(C)C(=O)Cn1cc(-c2nc([C@@](C)(c3ccc(-c4cnc(N)nc4)cc3)C3CC3)no2)cn1,CSF1R,cell-free assay,,competition with immobilised ligand,1 µM,remaining binding,92%
CC(C)(C)c1nc(-c2cccc(NS(=O)(=O)c3c(F)cccc3F)c2F)c(-c2ccnc(N)n2)s1,CSF1R,enzyme activity,inhibitor,radiometric,1 µM,remaining activity,109%
FC(F)(F)c1ccc2c(c1)nc(-c1cccnc1)n2C1CC1,CSF1R autoinhibited,cell-free assay,,competition with immobilised ligand,1 µM,remaining binding,89%
O=C1NC(=O)c2cc(Nc3ccc(F)cc3)c(Nc3ccc(F)cc3)cc21,CSF1R,cell-free assay,,,0.5 µM,remaining signal,104%
CCC(=O)N[C@@H]1CC[C@H](C(=O)N(C)c2ccc(-c3nc4ccccc4o3)cc2)C1,CSF1R,cell-free assay,,competition with immobilised ligand,1 µM,remaining binding,88%
Cc1cnc(NC2CCOCC2)nc1-n1cnc(C(=O)NC(CN)c2cc(F)cc(Cl)c2)c1 (centres unmarked),CSF1R Y969C,enzyme activity,inhibitor,radiometric,1 µM,remaining activity,101%
